In ChEMBL document CHEMBL2169868, “Flavone-based novel antidiabetic and antidyslipidemic agents” (J Med Chem, 2012):
The source made the active and inactive calls. No cut-off for these calls is given here.

Assays:
Assay type in all cases: functional
Rattus norvegicus [1] = experiment: Antidiabetic activity in sucrose challenged streptozotocin-induced diabetic Sprague-Dawley rat model assessed as reduction in glucose levels at 100 mg/kg, po measured after 5 hrs; parameters: scale not given: the % may be the effect or the level left
Rattus norvegicus [2] = experiment: Antihyperlipidemic activity in Triton-induced dyslipidemic Wistar rat model assessed as reduction in triglyceride level at 100 mg/kg, po; parameters: scale not given: the % may be the effect or the level left
Summary of the method: (§1)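 Male Wistar rats, 8−10 weeks, about 160 g, fed normal pellet diet. Triton X-100 given at 400 mg/kg ip; compound given orally in 1% gum acacia. Retro-orbital blood taken 18 h after Triton and serum separated at 1500g for 10 min. TG and cholesterol measured by kit. Mean % change versus dyslipidemic control, 5 animals.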

Rattus norvegicus [3] = experiment: Antidiabetic activity in sucrose challenged streptozotocin-induced diabetic Sprague-Dawley rat model assessed as reduction in glucose levels at 100 mg/kg, po measured after 24 hrs; parameters: scale not given: the % may be the effect or the level left
Rattus norvegicus [4] = experiment: Antihyperlipidemic activity in Triton-induced dyslipidemic Wistar rat model assessed as reduction in phospholipid level at 100 mg/kg, po; parameters: scale not given: the % may be the effect or the level left; summary of the method: as §1
Rattus norvegicus [5] = experiment: Antihyperlipidemic activity in Triton-induced dyslipidemic Wistar rat model assessed as reduction in cholesterol level at 100 mg/kg, po; parameters: scale not given: the % may be the effect or the level left; summary of the method: as §1
Rattus norvegicus [6] = experiment: Antidiabetic activity in sucrose loaded Wistar rat model assessed as reduction in glucose levels at 100 mg/kg, po; parameters: scale not given: the % may be the effect or the level left
Mus musculus [7] = experiment: Antihyperglycemic activity in diabetic C57BL/KsJ db/db mouse model assessed as reduction in plasma insulin level in hyperglycemia at 25 mg/kg, po qd for 10 days; parameters: scale not given: the % may be the effect or the level left
Summary of the method: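 db/db mice dosed orally every day for 10 days. On day 11, retro-orbital blood was drawn and plasma insulin measured. Mean % change versus vehicle-treated control, 5 mice per group; Student t test.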

Mus musculus [8] = experiment: Antihyperglycemic activity in diabetic C57BL/KsJ db/db mouse model assessed as improvement in glucose tolerance in hyperglycemia at 25 mg/kg, po qd for 10 days
Summary of the method: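 Male/female C57BL/KsJ db/db mice, 12−18 weeks, 40−50 g, selected for glucose 200−350 mg/dL. Oral dosing daily for 10 days. OGTT on day 10 after an overnight fast: compound at −30 min, then 3 g/kg oral glucose at 0 min. Glucose read at 30, 60, 90 and 120 min. AUC taken versus vehicle, 5 mice per group.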

Mus musculus [9] = experiment: Antidyslipidemic activity in diabetic C57BL/KsJ db/db mouse model assessed as increase in plasma HDL-C/cholesterol ratio at 25 mg/kg, po qd for 10 days
Summary of the method: (§2)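 db/db mice (blood glucose 200−350, TG 170−250, cholesterol 170−250, HDL-C 32−40 mg/dL) dosed orally at 25 mg/kg daily for 10 days; retro-orbital blood taken on day 11 for plasma TG, cholesterol and HDL-C (and HDL-C/CHOL ratio); mean % change versus vehicle control, 5 mice per group; Student t test.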

Mus musculus [10] = experiment: Antidyslipidemic activity in diabetic C57BL/KsJ db/db mouse model assessed as reduction in plasma triglyceride level at 25 mg/kg, po qd for 10 days; parameters: scale not given: the % may be the effect or the level left; summary of the method: as §2
Mus musculus [11] = experiment: Antihyperglycemic activity in diabetic C57BL/KsJ db/db mouse model assessed as reduction in hyperglycemia at 25 mg/kg, po qd for 10 days; parameters: scale not given: the % may be the effect or the level left
Summary of the method: (§3)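 db/db mice (C57BL/KsJ, 12−18 weeks, 40−50 g, glucose 200−350 mg/dL), housed at 23 ± 2.0 °C on a 12 h light cycle. Oral dosing daily for 10 days. Blood glucose checked each morning through day 9. Body weight recorded daily from day 1 to day 10. Mean % change versus vehicle, 5 mice per group; Student t test.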

Mus musculus [12] = experiment: Antidyslipidemic activity in diabetic C57BL/KsJ db/db mouse model assessed as reduction in plasma cholesterol level at 25 mg/kg, po qd for 10 days; parameters: scale not given: the % may be the effect or the level left; summary of the method: as §2
Mus musculus [13] = experiment: Reduction in body weight in diabetic C57BL/KsJ db/db mouse model in hyperglycemia at 25 mg/kg, po qd for 10 days relative to untreated control; parameters: scale not given: the % may be the effect or the level left; summary of the method: as §3
Mus musculus [14] = experiment: Antidyslipidemic activity in diabetic C57BL/KsJ db/db mouse model assessed as increase in plasma HDL-cholesterol level at 25 mg/kg, po qd for 10 days; summary of the method: as §2

Row | Compound | Activity (Rattus norvegicus [1]) | Activity (Rattus norvegicus [2]) [%] | Activity (Rattus norvegicus [3]) | Activity (Rattus norvegicus [4]) [%] | Activity (Rattus norvegicus [5]) [%] | Activity (Rattus norvegicus [6]) | Activity (Mus musculus [7]) [%] | Activity (Mus musculus [8]) [%] | Percent increase in HDL-C/cholesterol ratio vs vehicle (Mus musculus [9]) | Activity (Mus musculus [10]) [%] | Activity (Mus musculus [11]) [%] | Activity (Mus musculus [12]) [%] | Activity (Mus musculus [13]) | Activity (Mus musculus [14]) [%]
1 | CC(C)NCC(O)COc1ccc2c(=O)cc(-c3ccc(OCc4ccccc4)c(OCc4ccccc4)c3)oc2c1 (configuration not stated) | 12.4% | 14 | 2.34% | 5 | 16 | 17.9% | – | – | – | – | – | – | – | –
2 | O=c1cc(-c2cc(OCc3ccccc3)cc(OCc3ccccc3)c2)oc2cc(OCC(O)CN3CCN(c4ccccc4)CC3)ccc12 (configuration not stated) | 14.3% | 17 | – | 21 | 24 | – | – | – | – | – | – | – | – | –
3 | CN(C)C(=N)NC(=N)N [METFORMIN] | 24.3% | 5.9 | 19.4% | 6.2 | 4.2 | 22.1% | – | – | – | – | – | – | – | –
4 | CC(C)NCC(O)COc1ccc2c(=O)cc(-c3cc(OCc4ccccc4)cc(OCc4ccccc4)c3)oc2c1 (configuration not stated) | 7.86% | 11 | 2.23% | 8 | 13 | inactive | – | – | – | – | – | – | – | –
5 | COc1ccc(-c2cc(=O)c3ccc(OCC(O)CNC(C)C)cc3o2)cc1OC (configuration not stated) | 13.8% | – | 6.83% | – | – | 23.9% | – | – | – | – | – | – | – | –
6 | CC(C)(C)NCC(O)COc1ccc2oc(-c3ccc(O)c(O)c3)cc(=O)c2c1 (configuration not stated) | inactive | 25 | inactive | 23 | 24 | – | – | – | – | – | – | – | – | –
7 | Cc1ccc(COc2cc(OCc3ccc(C)cc3)cc(-c3cc(=O)c4ccc(OCC(O)CNCc5ccccc5)cc4o3)c2)cc1 (configuration not stated) | 26.2% | 27.2 | 17.9% | 20.8 | 16.5 | 32% | – | – | – | – | – | – | – | –
8 | Cc1ccc(COc2cc(OCc3ccc(C)cc3)cc(-c3cc(=O)c4ccc(OCC(O)CN(C(C)C)C(C)C)cc4o3)c2)cc1 (configuration not stated) | 12.2% | 12.1 | inactive | 4.67 | 10.1 | 15.7% | – | – | – | – | – | – | – | –
9 | COc1cc(-c2cc(=O)c3ccc(OCC(O)CNC(C)C)cc3o2)cc(OC)c1OC (configuration not stated) | – | 19 | – | 16 | 18 | 20.7% | – | – | – | – | – | – | – | –
10 | CC(C)NCC(O)COc1ccc2c(=O)cc(-c3ccc(O)c(O)c3)oc2c1 (configuration not stated) | – | 19 | – | 13 | 15 | inactive | – | – | – | – | – | – | – | –
11 | COc1cc(OC)cc(-c2cc(=O)c3ccc(OCC(O)CNC(C)(C)C)cc3o2)c1 (configuration not stated) | 4.86% | 17 | 2.36% | 19 | 21 | inactive | – | – | – | – | – | – | – | –
12 | CC(C)(C)NCC(O)COc1ccc2c(=O)cc(-c3cc(O)cc(O)c3)oc2c1 (configuration not stated) | – | 16 | – | 4 | 17 | – | – | – | – | – | – | – | – | –
13 | CC(C)(C)NCC(O)COc1ccc2c(=O)cc(-c3ccc(O)c(O)c3)oc2c1 (configuration not stated) | – | 25 | – | 23 | 21 | inactive | – | – | – | – | – | – | – | –
14 | Cc1ccc(COc2cc(OCc3ccc(C)cc3)cc(-c3cc(=O)c4ccc(OCC(O)CNC(C)(C)C)cc4o3)c2)cc1 (configuration not stated) | – | 12.8 | – | 16.2 | 11.2 | 13.6% | – | – | – | – | – | – | – | –
15 | CN(CCOc1ccc(CC2SC(=O)NC2=O)cc1)c1ccccn1 (configuration not stated) [ROSIGLITAZONE] | – | – | – | – | – | – | 40.5 | 49.5 | 108.7 | 24.5 | 54.3 | 32.6 | -18.3% | 6.98
16 | COc1ccc(-c2cc(=O)c3ccc(OCC(O)CN4CCN(c5ccccc5)CC4)cc3o2)cc1OC (configuration not stated) | 4.35% | 19 | 2.34% | 22 | 23 | – | – | – | – | – | – | – | – | –
17 | Cc1ccccc1COc1cc(OCc2ccccc2C)cc(-c2cc(=O)c3ccc(OCC(O)CNC(C)C)cc3o2)c1 (configuration not stated) | – | 26.2 | – | 24.1 | 13.5 | 4.65% | – | – | – | – | – | – | – | –
18 | Cc1ccc(COc2cc(OCc3ccc(C)cc3)cc(-c3cc(=O)c4ccc(OCC(O)CNC(C)C)cc4o3)c2)cc1 (configuration not stated) | 22.8% | 25.6 | 11.9% | 26.5 | 20.3 | 51.6% | – | – | – | – | – | – | – | –
19 | CC(C)NCC(O)COc1ccc2c(=O)cc(-c3cc(OCc4ccccc4Cl)cc(OCc4ccccc4Cl)c3)oc2c1 (configuration not stated) | 6.83% | 30.2 | inactive | 20.2 | 12.1 | 12.6% | – | – | – | – | – | – | – | –
20 | COc1cc(-c2cc(=O)c3ccc(OCC(O)CN4CCN(c5ccccc5)CC4)cc3o2)cc(OC)c1OC (configuration not stated) | 2.36% | 23 | 0.24% | 8 | 19 | – | – | – | – | – | – | – | – | –
21 | COc1cc(OC)cc(-c2cc(=O)c3ccc(OCC(O)CNC(C)C)cc3o2)c1 (configuration not stated) | inactive | 24 | inactive | 21 | 17 | – | – | – | – | – | – | – | – | –
22 | CC(C)NCC(O)COc1ccc2c(=O)cc(-c3cc(OCc4cc(Cl)cc(Cl)c4)cc(OCc4cc(Cl)cc(Cl)c4)c3)oc2c1 (configuration not stated) | 22.1% | 26 | 16.2% | 11.8 | 22.2 | 32.7% | – | – | – | – | – | – | – | –
23 | CC(C)(C)NCC(O)COc1ccc2oc(-c3ccc(OCc4ccccc4)c(OCc4ccccc4)c3)cc(=O)c2c1 (configuration not stated) | – | 17 | 0.36% | 12 | 21 | 21.8% | – | – | – | – | – | – | – | –
24 | CC(C)NC[C@@H](O)COc1ccc2c(=O)cc(-c3cc(O)cc(O)c3)oc2c1 | – | – | – | – | – | – | 9.1 | 22.4 | 16.6 | 14.1 | 28.2 | 11.2 | inactive | 3.59
25 | COc1cc(OC)cc(-c2cc(=O)c3ccc(OCC(O)CN4CCN(c5ccccc5)CC4)cc3o2)c1 (configuration not stated) | – | 17.3 | – | 12.8 | 14.3 | inactive | – | – | – | – | – | – | – | –
26 | CC(C)(C)NCC(O)COc1ccc2c(=O)cc(-c3ccc(OCc4ccccc4)c(OCc4ccccc4)c3)oc2c1 (configuration not stated) | 11.8% | 16 | 0.89% | 12 | 23 | 15.9% | – | – | – | – | – | – | – | –
27 | COc1cc(-c2cc(=O)c3ccc(OCC(O)CNC(C)(C)C)cc3o2)cc(OC)c1OC (configuration not stated) | – | 28 | – | 26 | 24 | inactive | – | – | – | – | – | – | – | –
28 | CC(C)(C)NCC(O)COc1ccc2c(=O)cc(-c3cc(OCc4cc(Cl)cc(Cl)c4)cc(OCc4cc(Cl)cc(Cl)c4)c3)oc2c1 (configuration not stated) | 14.2% | 11.3 | inactive | 12.2 | 8.93 | 25.9% | – | – | – | – | – | – | – | –
29 | CC(C)(C)NCC(O)COc1ccc2c(=O)cc(-c3cc(OCc4ccccc4Cl)cc(OCc4ccccc4Cl)c3)oc2c1 (configuration not stated) | 7.48% | 18.7 | inactive | 11.3 | 12.5 | 14.8% | – | – | – | – | – | – | – | –
30 | Cc1ccccc1COc1cc(OCc2ccccc2C)cc(-c2cc(=O)c3ccc(OCC(O)CNC(C)(C)C)cc3o2)c1 (configuration not stated) | 23.2% | 28.2 | 17.2% | 12.6 | 22.3 | 39.1% | – | – | – | – | – | – | – | –
